From ChEMBL document CHEMBL4422659, “Discovery of novel 4-phenyl-2-(pyrrolidinyl)nicotinamide derivatives as potent Nav1.1 activators” (Bioorg Med Chem Lett, 2019) come the findings set out here.

Converted amounts (≈) assume the structure as drawn.

For data set [1], the target named is Sodium channel protein type 1 subunit alpha (Homo sapiens) (UniProt P35498). Briefly: Activation of human Nav1.1 expressed in T-Rex-CHO cells assessed as change in decay time constant of channel currents at 1 uM at holding potential of -120 mV by automated patch-clamp electrophysiology assay relative to control. In kind it is cell-based. Put shortly: (§1)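 Human Nav1.1 stably expressed in CHO cells; inactivation current decay time constant (tau) measured on IonWorks automated patch platform; tau given as % of control; mean of N=5 unless noted, standard deviation reported.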
(In general: The patch-clamp technique gives a direct electrical read-out from membranes.)

Data set [2] shares this target. Nature of the data set: Activation of human Nav1.1 expressed in T-Rex-CHO cells assessed as change in decay time constant of channel currents at 3 uM at holding potential of -120 mV by automated patch-clamp electrophysiology assay relative to control. Format: cell-based. The method, boiled down: as §1
For data set [3] the target is unchanged. Nature of the data set: Activation of human Nav1.1 expressed in T-Rex-CHO cells assessed as change in decay time constant of channel currents at 10 uM at holding potential of -120 mV by automated patch-clamp electrophysiology assay relative to control. In kind it is cell-based. The method, boiled down: as §1
Data set [4] shares this target. Briefly: Activation of human Nav1.1 expressed in T-Rex-CHO cells assessed as change in decay time constant of channel currents at 10 uM by Q-patch assay relative to control. Format: cell-based. The method, boiled down:
(§2)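 Human Nav1.1 in CHO cells, Q-patch automated patch clamp; current decay time constant (tau) and top current ratio expressed as % of control; mean of N=4 unless noted, standard deviation reported.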

The target is the same in data set [5]. Briefly: Activation of human Nav1.1 expressed in T-Rex-CHO cells assessed as change in top peak current at 10 uM by Q-patch assay relative to control. Format: cell-based. The method, boiled down:
as §2

Data set [6] has the same target. Nature of the data set: Activation of human Nav1.1 expressed in T-Rex-CHO cells assessed as change in top peak current at 3 uM by Q-patch assay relative to control. Format: cell-based. The method, boiled down: as §2
Data set [7] shares this target. Briefly: Activation of human Nav1.1 expressed in T-Rex-CHO cells assessed as change in decay time constant of channel currents at 3 uM by Q-patch assay relative to control. Format: cell-based. The method, boiled down:
as §2

The target is the same in data set [8]. Nature of the data set: Activation of human Nav1.1 expressed in T-Rex-CHO cells assessed as change in decay time constant of channel currents at 1 uM by Q-patch assay relative to control. In kind it is cell-based. Put shortly: as §2
The target is the same in data set [9]. Briefly: Activation of human Nav1.1 expressed in T-Rex-CHO cells assessed as change in top peak current at 1 uM by Q-patch assay relative to control. In kind it is cell-based. The method, boiled down:
as §2

Data set [10] is described as follows: 1-octanol/water partition co-efficient, log D of the compound at pH 7.4 by chromatographic analysis. In kind it is physicochemical.
Data set [11] in a line: Aqueous solubility of compound at pH 6.8 by UV absorbance method. Format: physicochemical. To be noted: buffer. The method, boiled down: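 Solubility determined at pH 6.8.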
Data set [12] concerns the target Sodium channel protein type 1 subunit alpha (Homo sapiens) (UniProt P35498). Nature of the data set: Activation of human Nav1.1 expressed in T-Rex-CHO cells assessed as change in decay time constant of channel currents at 30 uM at holding potential of -120 mV by automated patch-clamp electrophysiology assay relative to control. In kind it is cell-based. The method, boiled down: as §1

For data set [13] the target is unchanged. Briefly: Activation of human Nav1.1 expressed in T-Rex-CHO cells assessed as change in decay time constant of channel currents at 0.3 uM at holding potential of -120 mV by automated patch-clamp electrophysiology assay relative to control. Format: cell-based. The method, boiled down:
as §1

Data set [14] concerns the target Sodium channel protein type 2 subunit alpha (Homo sapiens) (UniProt Q99250). Nature of the data set: Activation of human Nav1.2 expressed in T-Rex-CHO cells assessed as change in decay time constant of channel currents at 1 uM at holding potential of -120 mV by automated patch-clamp electrophysiology assay relative to control. Format: cell-based.
The nature of data set [15]: Ratio of drug level in brain to plasma in mouse at 30 mg/kg, ip measured at 1 hr by LC-MS/MS analysis. Format: ADME, organism-based. The note with it: brain and plasma. Put shortly:
(§3)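 Mice dosed 30 mg/kg intraperitoneally; plasma and brain levels measured 1 h post-dose; brain/plasma ratio computed from total concentrations in brain and plasma.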

In data set [16] the target is T1, Sodium channel protein type 5 subunit alpha (Homo sapiens, UniProt Q14524). Briefly: Activation of human Nav1.5 expressed in T-Rex-CHO cells assessed as change in peak current at 1 uM by Q-patch assay relative to control. In kind it is cell-based.
Data set [17] concerns the target Sodium channel protein type 2 subunit alpha (Homo sapiens) (UniProt Q99250). Nature of the data set: Activation of human Nav1.2 expressed in T-Rex-CHO cells assessed as change in peak current at 1 uM by Q-patch assay relative to control. In kind it is cell-based.
Data set [18] deals with Sodium channel protein type 1 subunit alpha (Homo sapiens) (UniProt P35498). Briefly: Activation of human Nav1.1 expressed in T-Rex-CHO cells assessed as change in decay time constant of channel currents at 0.03 uM by Q-patch assay relative to control. Format: cell-based. The method, boiled down: as §2
Data set [19] in a line: Free drug level in mouse brain at 30 mg/kg, ip measured at 1 hr by LC-MS/MS analysis. To be noted: in vivo. In kind it is ADME, organism-based. The method, boiled down:
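Free brain concentration derived from total brain level 1 h after 30 mg/kg i.p. in mice and the brain protein binding ratio.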

Data set [20] has as its target Sodium channel protein type 8 subunit alpha (Homo sapiens) (UniProt Q9UQD0). Briefly: Activation of human Nav1.6 expressed in T-Rex-CHO cells assessed as change in peak current at 1 uM by Q-patch assay relative to control. In kind it is cell-based.
Data set [21] in a line: Drug uptake in mouse plasma at 30 mg/kg, ip measured at 1 hr by LC-MS/MS analysis. Format: ADME, organism-based. The method, boiled down:
as §3

Data set [22] concerns the target Sodium channel protein type 3 subunit alpha (Homo sapiens) (UniProt Q9NY46). Briefly: Activation of human Nav1.3 expressed in CHO cells assessed as change in peak current at 1 uM by Q-patch assay relative to control. In kind it is cell-based.
The nature of data set [23]: Drug uptake in mouse brain at 30 mg/kg, ip measured at 1 hr by LC-MS/MS analysis. To be noted: read-out: Drug uptake. In kind it is ADME, organism-based. The method, boiled down: as §3
Data set [24] can be described thus: Fraction unbound in mouse brain at 30 mg/kg, ip measured at 1 hr by LC-MS/MS analysis. Format: ADME, organism-based. Put shortly:
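Brain protein binding ratio determined for brain exposure study in mice given 30 mg/kg i.p., sampled at 1 h.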

Data set [25] concerns the target Sodium channel protein type 1 subunit alpha (Homo sapiens) (UniProt P35498). Briefly: Activation of human Nav1.1 expressed in T-Rex-CHO cells assessed as change in decay time constant of channel currents at 0.1 uM by Q-patch assay relative to control. In kind it is cell-based. The method, boiled down:
as §2

For data set [26], the target named is Sodium channel protein type 3 subunit alpha (Homo sapiens) (UniProt Q9NY46). Nature of the data set: Activation of human Nav1.3 expressed in CHO cells assessed as change in decay time constant of channel currents at 1 uM at holding potential of -120 mV by automated patch-clamp electrophysiology assay relative to control. Format: cell-based.
The subject of a further data set is human MDR1. Nature of the data set: Efflux ratio of permeability across pig LLC-PK1 cells expressing human MDR1 at 1 uM after 1 hr by LC-MS/MS analysis. Format: ADME, cell-based, Sus scrofa. Put shortly: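 Efflux ratio measured in LLC-PK1 cells over-expressing human MDR1, substrate at 1 μM.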
Data set [27] concerns the target Sodium channel protein type 8 subunit alpha (Homo sapiens) (UniProt Q9UQD0). Briefly: Activation of human Nav1.6 expressed in T-Rex-CHO cells assessed as change in decay time constant of channel currents at 1 uM at holding potential of -120 mV by automated patch-clamp electrophysiology assay relative to control. Format: cell-based.
Data set [28] concerns the target T1, Sodium channel protein type 5 subunit alpha. Briefly: Activation of human Nav1.5 expressed in T-Rex-CHO cells assessed as change in decay time constant of channel currents at 1 uM at holding potential of -120 mV by automated patch-clamp electrophysiology assay relative to control. In kind it is cell-based.

Sequence of Sodium channel protein type 8 subunit alpha (Homo sapiens) (Q9UQD0 whole entry, looked up): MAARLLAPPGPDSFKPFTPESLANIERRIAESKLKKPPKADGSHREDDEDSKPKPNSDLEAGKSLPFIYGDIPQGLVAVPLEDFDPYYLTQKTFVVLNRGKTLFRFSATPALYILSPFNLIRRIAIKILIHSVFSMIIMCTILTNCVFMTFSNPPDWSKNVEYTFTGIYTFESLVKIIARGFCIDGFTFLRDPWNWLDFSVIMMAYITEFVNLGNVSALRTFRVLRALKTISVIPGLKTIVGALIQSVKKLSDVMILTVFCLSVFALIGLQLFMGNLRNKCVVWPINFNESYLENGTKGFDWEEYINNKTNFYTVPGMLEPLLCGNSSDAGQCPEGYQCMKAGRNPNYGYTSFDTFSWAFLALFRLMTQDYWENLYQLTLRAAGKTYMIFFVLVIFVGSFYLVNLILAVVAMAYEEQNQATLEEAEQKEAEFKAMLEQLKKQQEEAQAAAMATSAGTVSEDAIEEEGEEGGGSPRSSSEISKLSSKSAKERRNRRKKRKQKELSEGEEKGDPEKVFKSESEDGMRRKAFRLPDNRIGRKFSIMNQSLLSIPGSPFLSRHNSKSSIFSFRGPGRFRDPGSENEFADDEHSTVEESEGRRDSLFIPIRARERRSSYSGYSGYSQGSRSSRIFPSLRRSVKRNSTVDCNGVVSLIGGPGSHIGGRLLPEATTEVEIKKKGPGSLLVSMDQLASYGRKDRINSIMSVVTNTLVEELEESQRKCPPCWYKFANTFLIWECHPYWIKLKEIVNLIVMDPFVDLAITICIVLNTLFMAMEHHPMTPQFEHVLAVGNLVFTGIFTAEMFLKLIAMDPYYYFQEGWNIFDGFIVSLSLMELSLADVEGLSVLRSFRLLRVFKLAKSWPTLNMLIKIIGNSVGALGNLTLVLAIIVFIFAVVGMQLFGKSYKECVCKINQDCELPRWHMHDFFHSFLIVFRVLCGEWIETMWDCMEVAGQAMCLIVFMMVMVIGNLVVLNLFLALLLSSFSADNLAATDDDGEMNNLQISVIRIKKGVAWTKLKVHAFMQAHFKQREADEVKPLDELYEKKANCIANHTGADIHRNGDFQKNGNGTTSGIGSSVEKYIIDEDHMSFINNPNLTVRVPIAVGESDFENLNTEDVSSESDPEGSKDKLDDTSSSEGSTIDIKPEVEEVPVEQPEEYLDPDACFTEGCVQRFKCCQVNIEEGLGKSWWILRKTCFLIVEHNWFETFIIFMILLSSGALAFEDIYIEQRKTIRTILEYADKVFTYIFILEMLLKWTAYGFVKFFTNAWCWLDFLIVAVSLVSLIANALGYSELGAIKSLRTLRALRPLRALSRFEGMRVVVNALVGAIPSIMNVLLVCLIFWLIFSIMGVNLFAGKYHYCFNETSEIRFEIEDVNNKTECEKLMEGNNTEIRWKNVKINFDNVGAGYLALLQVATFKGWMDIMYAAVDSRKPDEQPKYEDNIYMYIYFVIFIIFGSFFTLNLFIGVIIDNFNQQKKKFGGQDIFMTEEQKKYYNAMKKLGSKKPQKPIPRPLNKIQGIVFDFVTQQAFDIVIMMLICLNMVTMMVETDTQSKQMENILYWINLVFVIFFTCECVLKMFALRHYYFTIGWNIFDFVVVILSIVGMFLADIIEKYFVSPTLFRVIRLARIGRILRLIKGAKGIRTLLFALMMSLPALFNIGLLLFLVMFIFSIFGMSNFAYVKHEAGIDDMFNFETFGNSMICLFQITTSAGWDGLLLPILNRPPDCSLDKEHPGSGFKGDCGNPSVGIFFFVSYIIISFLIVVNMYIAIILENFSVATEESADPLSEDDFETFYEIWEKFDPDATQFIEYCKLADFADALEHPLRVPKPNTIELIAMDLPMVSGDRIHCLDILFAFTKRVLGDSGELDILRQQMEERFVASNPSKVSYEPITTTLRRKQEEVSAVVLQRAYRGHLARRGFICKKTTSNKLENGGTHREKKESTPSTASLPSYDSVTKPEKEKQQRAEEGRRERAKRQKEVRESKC
Sequence of Sodium channel protein type 3 subunit alpha (Homo sapiens) (Q9NY46 whole entry, looked up): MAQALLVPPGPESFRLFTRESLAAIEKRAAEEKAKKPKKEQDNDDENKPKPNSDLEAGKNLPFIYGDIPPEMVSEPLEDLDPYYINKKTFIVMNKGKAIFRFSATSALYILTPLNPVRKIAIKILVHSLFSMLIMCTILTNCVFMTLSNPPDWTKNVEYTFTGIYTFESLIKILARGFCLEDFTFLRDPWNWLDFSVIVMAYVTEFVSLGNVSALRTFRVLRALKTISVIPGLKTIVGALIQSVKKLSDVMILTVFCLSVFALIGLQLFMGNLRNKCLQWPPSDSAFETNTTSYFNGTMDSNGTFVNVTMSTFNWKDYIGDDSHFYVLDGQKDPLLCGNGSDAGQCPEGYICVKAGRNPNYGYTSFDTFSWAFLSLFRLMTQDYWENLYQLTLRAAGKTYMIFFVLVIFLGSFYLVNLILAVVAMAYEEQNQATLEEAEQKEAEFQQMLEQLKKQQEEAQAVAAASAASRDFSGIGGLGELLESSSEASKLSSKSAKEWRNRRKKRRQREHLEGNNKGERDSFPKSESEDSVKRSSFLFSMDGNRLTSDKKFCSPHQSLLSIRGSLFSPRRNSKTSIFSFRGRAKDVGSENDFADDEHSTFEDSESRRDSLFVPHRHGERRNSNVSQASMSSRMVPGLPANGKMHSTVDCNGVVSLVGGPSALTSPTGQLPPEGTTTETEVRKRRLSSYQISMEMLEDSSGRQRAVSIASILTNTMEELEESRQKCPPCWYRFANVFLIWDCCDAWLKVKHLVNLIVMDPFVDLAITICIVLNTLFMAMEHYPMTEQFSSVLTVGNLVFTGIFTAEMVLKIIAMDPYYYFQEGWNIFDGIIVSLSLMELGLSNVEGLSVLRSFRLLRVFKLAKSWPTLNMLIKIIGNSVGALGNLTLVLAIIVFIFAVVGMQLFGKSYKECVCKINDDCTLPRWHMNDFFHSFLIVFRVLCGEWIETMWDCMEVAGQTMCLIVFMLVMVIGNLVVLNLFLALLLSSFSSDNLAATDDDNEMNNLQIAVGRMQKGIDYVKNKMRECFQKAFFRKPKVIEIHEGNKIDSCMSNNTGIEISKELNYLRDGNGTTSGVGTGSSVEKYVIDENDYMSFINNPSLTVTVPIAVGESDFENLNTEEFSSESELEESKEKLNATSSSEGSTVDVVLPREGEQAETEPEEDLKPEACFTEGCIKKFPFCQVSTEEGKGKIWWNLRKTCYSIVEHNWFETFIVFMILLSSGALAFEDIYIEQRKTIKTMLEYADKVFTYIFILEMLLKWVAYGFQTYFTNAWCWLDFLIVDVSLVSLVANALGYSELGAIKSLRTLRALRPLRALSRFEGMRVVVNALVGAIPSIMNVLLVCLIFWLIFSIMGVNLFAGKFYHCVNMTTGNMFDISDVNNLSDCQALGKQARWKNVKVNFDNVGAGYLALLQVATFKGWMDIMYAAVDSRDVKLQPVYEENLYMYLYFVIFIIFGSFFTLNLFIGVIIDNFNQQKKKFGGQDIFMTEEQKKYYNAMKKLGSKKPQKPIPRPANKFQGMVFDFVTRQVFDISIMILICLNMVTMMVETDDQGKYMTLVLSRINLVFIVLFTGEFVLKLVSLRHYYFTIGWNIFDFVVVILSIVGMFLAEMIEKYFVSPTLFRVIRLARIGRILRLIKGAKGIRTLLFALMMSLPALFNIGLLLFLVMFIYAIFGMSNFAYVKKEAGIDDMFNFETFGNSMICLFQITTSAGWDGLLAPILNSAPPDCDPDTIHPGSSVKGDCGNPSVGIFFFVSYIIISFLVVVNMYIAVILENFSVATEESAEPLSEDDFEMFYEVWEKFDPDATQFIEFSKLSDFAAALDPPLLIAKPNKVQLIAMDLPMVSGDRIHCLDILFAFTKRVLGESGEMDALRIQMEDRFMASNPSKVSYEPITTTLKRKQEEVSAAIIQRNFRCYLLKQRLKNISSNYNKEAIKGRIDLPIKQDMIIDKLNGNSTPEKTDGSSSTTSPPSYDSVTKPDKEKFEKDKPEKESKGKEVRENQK

Take `CC(C)c1ccc(NC(=O)c2c(-c3ccc(F)cc3)ncnc2N2CC[C@H](F)C2)cn1`: the Activity in [1] was 93%; in data set [2], 197%.
`CC(C)c1ccc(NC(=O)c2c(-c3ccc(Cl)cc3)cncc2N2CCOCC2)cn1`: the Activity in [3] is 699%; in data set [2] it was 313%.
Take `Cc1cc(C)c(NC(=O)c2c(-c3ccc(Cl)cc3)noc2N2CCOCC2)c(C)c1`: the Activity turned out to be 179% in data set [4]; 86% in data set [5]; 86% in data set [6]; 120% in [7]; 113% in [8]; 92% in data set [9]. Also, the Activity in data set [3] was 102%; in data set [2] it was 99%; in data set [12], 138%. In [10], the chromatographic logD (commonly lipophilicity estimated from chromatographic retention) was 3.43. Moreover, the concentration in solution in data set [11] (solubility) was 0.9 µg/mL (≈ 2.11 µM).
Consider `CC(C)c1ccc(NC(=O)c2c(-c3cccc(F)c3)ncnc2N2CC[C@H](F)C2)cn1`, for which the values for the Activity in data set [1] and in data set [2] were 111% and 271%, respectively.
In the case of `CC(C)c1ccc(NC(=O)c2c(-c3ccoc3)ncnc2N2CC[C@H](F)C2)cn1`, the values for the Activity in [1] and in [2] were 80% and 115%, respectively.
Consider `CC(C)c1ccc(NC(=O)c2c(-c3ccc(Cl)cc3)cccc2N2CCOCC2)cn1`, for which the Activity in data set [3] came to 110%; in data set [2], 99%.
Taken in the same sequence, the figures for `CC(C)c1ccc(NC(=O)c2c(-c3ccc(Cl)cc3)ccnc2N2CCOCC2)cn1` were 767% and 374%.
Regarding `CC(C)c1ccc(NC(=O)c2c(-c3cc(F)cc(F)c3F)ncnc2N2CC[C@H](F)C2)cn1`, the figures for the Activity in [1] and in data set [2] were 114% and 298%, respectively.
In the case of `CC(C)c1ccc(NC(=O)c2c(-c3cc(F)ccc3F)cncc2N2CC[C@H](F)C2)cn1`, the Activity was found to be 92% in data set [13] and 124% in data set [1].
As to `CC(C)c1ccc(NC(=O)c2c(-c3ccn(C)n3)ncnc2N2CC[C@H](F)C2)cn1`, the Activity in data set [1] is 80%; in [2], 87%.
Take `CC(C)c1ccc(NC(=O)c2c(-c3cc(F)ccc3F)ccnc2N2CC[C@H](F)C2)cn1`: the Activity is 106% in [14]; 94% in [16]; 94% in data set [17]; 255% in [18]; 100% in data set [20]; 176% in data set [13]. Besides, the Activity in [22] is 129%; in data set [1] it was 492%; in data set [25] it was 1200%; in [26], 826%; in data set [8], 1900%; in data set [9] it was 144%. For the same compound, the values for the Activity in data set [27] and in [28] were 102% and 108%, respectively. Moreover, in data set [15], the partition ratio (Kp) – broadly, tissue or fluid exposure divided by exposure in the circulation – at 1 h amounted to 0.2. Also, the “Drug uptake(free)” value in data set [19] was 13 nM. Besides, the concentration at 1 h in data set [21] is 968 ng/mL; in [23], 193 ng/g. The free fraction (fraction unbound) (commonly free concentration divided by total concentration) at 1 h in data set [24] turned out to be 0.029. For the same compound, the efflux ratio (as a rule, the permeability from basolateral to apical divided by that in the opposite direction, in the common usage) at 1 h, 1 µM in the data set on human MDR1 was 1.
On to `CC(C)c1ccc(NC(=O)c2c(N3CCOCC3)ccnc2-c2ccc(Cl)cc2)cn1`, for which the results for the Activity in [3] and in data set [2] were 107% and 97%, respectively.
